Test results taken from ChEMBL document CHEMBL1140410, “Discovery of the novel antithrombotic agent 5-chloro-N-({(5S)-2-oxo-3- [4-(3-oxomorpholin-4-yl)phenyl]-1,3-oxazolidin-5-yl}methyl)thiophene- 2-carboxamide (BAY 59-7939): an oral, direct factor Xa inhibitor” (J Med Chem, 2005).
pIC50: −log10 of the molar value.

How the values were obtained:
Rattus norvegicus [1] = species: Rattus norvegicus; experiment: In vitro inhibitory concentration of compound required to double the time to fibrin formation upon incubation with rat plasma for 10 minutes at 37 degrees C; type: functional
Method in brief: (§1)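 Inhibitor at increasing concentrations, or solvent, added to plasma and incubated 10 min at 37 °C. PT then measured in a coagulometer using commercial kits and compared with control plasma. Value is the concentration that doubles time to fibrin formation.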

Rattus norvegicus [2] = experiment: In vivo antithrombotic activity of compound in the arteriovenous shunt model in anesthetized rats after intravenous administration; type: functional
Method in brief: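 Anesthetized rats with a carotid artery to jugular vein shunt: PE-60 catheters joined by a 30 mm PE-160 tube holding a rough nylon thread folded into a 20 mm double string. Compound in PEG/water/glycerol (996 g/100 g/60 g), or vehicle, given as iv bolus into a tail vein 10 min before thrombus induction. Shunt open 15 min; thread with thrombus withdrawn and weighed.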

Coagulation factor X [3] = target: T1, Coagulation factor X (Homo sapiens, UniProt P00742); experiment: In vitro inhibitory concentration of compound required to double the time to fibrin formation upon incubation with human plasma for 10 minutes at 37 degrees C; type: functional, cell-free; method in brief: as §1
T1 sequence (P00742 41-179 limits assumed): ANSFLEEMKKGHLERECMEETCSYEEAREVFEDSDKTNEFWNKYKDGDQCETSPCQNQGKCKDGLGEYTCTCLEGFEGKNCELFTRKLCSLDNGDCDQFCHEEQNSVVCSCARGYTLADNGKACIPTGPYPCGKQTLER
T1 sequence (P00742 235-488 limits assumed): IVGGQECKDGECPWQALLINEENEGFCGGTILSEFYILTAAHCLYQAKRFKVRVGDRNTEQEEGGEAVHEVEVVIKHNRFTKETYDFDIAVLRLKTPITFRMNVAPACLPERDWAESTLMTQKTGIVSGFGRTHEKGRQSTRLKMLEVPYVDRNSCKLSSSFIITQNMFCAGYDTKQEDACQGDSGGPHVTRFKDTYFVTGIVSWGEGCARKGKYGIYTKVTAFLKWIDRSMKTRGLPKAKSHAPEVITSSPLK

Coagulation factor X [4] = target: T1, Coagulation factor X; experiment: In vitro inhibition of human coagulation factor Xa after incubation for 10 min at 25 degree C
Rattus norvegicus [5] = experiment: In vivo antithrombotic activity of compound in the arteriovenous shunt model in anesthetized rats after peroral administration; type: functional; conditions: po
Method in brief: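 Anesthetized rats, AV shunt from right carotid artery to left jugular vein, containing a nylon thread folded into a 20 mm double string. Compound in solutol/ethanol/water (40%/10%/50% v/v/v), or vehicle, dosed orally 90 min before thrombus induction. Shunt opened for 15 min, then the thread with thrombus was removed and weighed.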

[6] = Mean apparent volume of distribution at equilibrium after intravenous administration in rats at a dose of 1 and 3 mg/kg; type: ADME, organism-based; set-up: dose 3 mg/kg, route intravenous; conditions: rat, in vivo, read-out: Vss
Method in brief: (§2)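 Rats given 1 and 3 mg kg-1 iv in PEG400/water (6:4), 5 mL kg-1. Values are means over both doses.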

[7] = Mean apparent volume of distribution at equilibrium after administration in female Beagle dogs at a dose of 0.3 and 1 mg kg-1 intravenously; type: ADME, organism-based, Canis lupus familiaris; set-up: dose 1 mg kg-1, route intravenous; conditions: dog, in vivo, iv, read-out: Vss
[8] = Fraction of unbound compound in rat plasma; type: ADME, cell-free
Method in brief: (§3)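 Equilibrium dialysis of [14C]-labelled compound in plasma at targets of 0.1–100 mg L-1. Spiked plasma preincubated 15 min at 37 °C, then dialyzed 1 h at 37 °C against PBS pH 7.4 across a cellulose membrane. Radioactivity in buffer and plasma counted by LSC; fu = cu/c × 100.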

[9] = Mean half-life after intravenous administration to rats at a dose of 1 and 3 mg/kg; type: ADME, organism-based; set-up: dose 3 mg/kg, route intravenous; conditions: rat, in vivo; method in brief: as §2
[10] = Mean half-life after intravenous administration to female Beagle dogs at a dose of 0.3 and 1 mg/kg; type: ADME, organism-based, Canis lupus familiaris; set-up: dose 1 mg/kg, route intravenous; conditions: dog, in vivo
[11] = Bioavailability in female Beagle dog is the mean value of AUCnorm perorally to AUCnorm intravenously; type: ADME, organism-based, Canis lupus familiaris; conditions: in vivo, po
Method in brief: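 Female beagle dogs dosed po at 0.3, 1 and 3 mg kg-1, 1 mL kg-1. Bioavailability = AUCnorm after oral dosing divided by AUCnorm after iv 0.3 or 1.0 mg kg-1 infusion.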

[12] = Mean plasma clearance in wistar rats after intravenous administration of the compound at a dose of 1 and 3 mg/kg; type: ADME, organism-based; set-up: dose 3 mg/kg, route intravenous; conditions: rat; method in brief: as §2
[13] = Oral bioavailability in rat; type: ADME, organism-based; conditions: in vivo
[14] = Fraction of unbound compound in female Beagle dog plasma; type: ADME, cell-free, Canis lupus familiaris; conditions: read-out: Fraction free drug in plasma; method in brief: as §3
[15] = Mean plasma clearance in female Beagle dogs after intravenous administration of the compound at a dose of 0.3 and 1 mg/kg; type: ADME, organism-based, Canis lupus familiaris; set-up: dose 1 mg/kg, route intravenous; conditions: dog
[16] = Half-life after intravenous administration to rats; type: ADME, organism-based; conditions: rat, in vivo
[17] = Plasma clearance in wistar rats after intravenous administration of the compound at a dose of 0.3 mg/kg; type: ADME, organism-based; set-up: dose 0.3 mg/kg, route intravenous; conditions: rat
Method in brief: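 Rats given 0.3 mg kg-1 iv in plasma/DMSO (99:1), 2 mL kg-1.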

[18] = Apparent volume of distribution at equilibrium after intravenous administration in rats; type: ADME, organism-based; conditions: rat, in vivo, read-out: Vss
[19] = Plasma clearance in wistar rats after intravenous administration of the compound at a dose of 1 mg/kg; type: ADME, organism-based; set-up: dose 1 mg/kg, route intravenous; conditions: rat
Method in brief: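 Rats given 1 mg kg-1 iv in EtOH/PEG400 (1:9), 1 mL kg-1.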

Compound | pIC50 (Coagulation factor X [4]) | Concentration (Rattus norvegicus [1]) [µM] | ED50 (Rattus norvegicus [2]) [mg/kg] | Concentration (Coagulation factor X [3]) [µM] | ED50 (Rattus norvegicus [5]) [mg/kg] | further results
O=C(NC[C@H]1CN(c2ccc(N3CCOCC3=O)c(C(F)(F)F)c2)C(=O)O1)c1ccc(Cl)s1 |  | 0.32 | 3 | 0.26 |  | 
O=C(NC[C@H]1CN(c2ccc(N3CCOCC3=O)cc2)C(=O)O1)c1ccc(Cl)s1 [RIVAROXABAN] |  | 0.3 | 1 | 0.23 | 5 | Vd [6]: 0.3 L/kg; Vd [7]: 0.4 L/kg; Fraction free drug in plasma [8]: 1.3%; half-life [9]: 54 min; half-life [10]: 54 min; bioavailability [11]: 86%; clearance [12]: 0.4 L/h/kg; bioavailability [13]: 60%; fraction unbound [14]: 0.104; clearance [15]: 0.3 L/h/kg
Nc1cc(N2C[C@H](CNC(=O)c3ccc(Cl)s3)OC2=O)ccc1N1CCOCC1=O |  | 0.49 |  | 0.3 |  | 
O=C(NC[C@H]1CN(c2ccc(N3CCOCC3=O)c(F)c2)C(=O)O1)c1ccc(Cl)s1 |  | 0.32 | 1 | 0.17 | 10 | half-life [16]: 18 min; clearance [17]: 1.09 L/h/kg; Vd [18]: 0.32 L/kg
O=C(NC[C@H]1CN(c2ccc(N3CCCC3=O)cc2)C(=O)O1)c1ccc(Cl)s1 |  | 2.8 | 7 |  | > 30 | half-life [16]: 66 min; fraction unbound ([8]; read-out: Fraction free drug in plasma): 0.002; bioavailability [13]: 65%; clearance [19]: 0.17 L/h/kg; Vd [18]: 0.21 L/kg

Second part, led by results:

pIC50 (Coagulation factor X [4]) | Compound | Concentration (Rattus norvegicus [1]) [µM] | ED50 (Rattus norvegicus [2]) [mg/kg] | Concentration (Coagulation factor X [3]) [µM] | ED50 (Rattus norvegicus [5]) [mg/kg] | further results
4.70 | O=C(NC[C@H]1CN(c2ccc(N3CCSCC3)c(F)c2)C(=O)O1)c1cccs1 |  |  |  |  | 
8.07 | Nc1cc(C(=O)NC[C@H]2CN(c3ccc(N4CCOCC4=O)cc3)C(=O)O2)sc1Cl |  |  |  |  | 
6.92 | N=C(N)COc1cccc(CN2CC3C(NC(=O)c4ccc(Cl)s4)C=CC[C@H]3C2=O)c1 (some centres not stated) |  |  |  |  | 
